Values belong to the compound of their own block, whether it stands above or below them. Activity calls are given as the source filed them. No cut-off for these calls is given here.
What was measured:
PC-12 [1] = assay: Induction of rat PC12 cell proliferation at 0.5 to 50 uM after 72 hrs by microscopic analysis; assay type: functional, cell-based
Outline: (§1)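 Undifferentiated PC12 cells cultured 72 h with compound at 0.5–50 µM (images at 10 µM) or with NGF 50 ng/ml, then examined under a digital microscope.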

PC-12 [2] = assay: Induction of rat PC12 cell proliferation at 10 uM after 72 hrs by microscopic analysis; assay type: functional, cell-based; outline: as §1
[3] = Permeability of compound at 100 ug/ml after 10 hrs by PAMPA assay; assay type: ADME; conditions: read-out: permeability
PC-12 [4] = assay: Cytotoxicity against rat undifferentiated PC12 cells at 0.5 to 50 uM after 72 hrs by MTT assay; assay type: cell-based; conditions: pc-12, 72 h
SH-SY5Y = assay: Neuroprotective activity against t-BuOOH-induced oxidative stress in human SH-SY5Y cells assessed as inhibition ROS accumulation pre-incubated for 24 hrs before t-BuOOH challnge for 30 mins by DCFH-DA probe based fluorescence assay; assay type: functional, cell-based
Outline: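 SH-SY5Y cells; test agents at 1–0.01 µM, oxidative stress induced by tert-butyl hydroperoxide; intracellular ROS read by DCFH-DA fluorescence; at least three independent experiments in sextuplicate; EC50 derived.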

[5] = Metabolic stability in Sprague-Dawley rat liver microsomes assessed as metabolic rate constant at 100 uM up to 180 mins by HPLC-UV analysis; conditions: 3 h
[6] = Half life in Sprague-Dawley rat liver microsomes at 100 uM up to 180 mins by HPLC-UV analysis
Mus musculus [7] = assay: Toxicity in C57BL/6 mouse assessed as mortality at 677 to 2000 mg/kg, ig measured continuously during first 4 hrs, intermittently for following 24 hrs and occasionally thereafter for 14 consecutive days; assay type: organism-based; conditions: in vivo, po
Outline: (§2)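 Adult C57BL/6 mice, 12 weeks old, given single intragastric doses of 0, 677, 1333 or 2000 mg/kg (n = 6 per dose, 3 male and 3 female). Abnormal behaviour and deaths observed continuously for the first 4 h, intermittently over the next 24 h, then occasionally for 14 days to catch delayed effects.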

Mus musculus [8] = assay: Toxicity in C57BL/6 mouse assessed as abnormal behavior at 677 to 2000 mg/kg, ig measured continuously during first 4 hrs, intermittently for following 24 hrs and occasionally thereafter for 14 consecutive days; assay type: organism-based; conditions: in vivo, po; outline: as §2
Mus musculus [9] = assay: Toxicity in C57BL/6 mouse assessed as effect on water intake at 677 to 2000 mg/kg, ig measured continuously during first 4 hrs, intermittently for following 24 hrs and occasionally thereafter for 14 consecutive days; assay type: organism-based; conditions: in vivo, po
Mus musculus [10] = assay: Toxicity in C57BL/6 mouse assessed as effect on food intake at 677 to 2000 mg/kg, ig measured continuously during first 4 hrs, intermittently for following 24 hrs and occasionally thereafter for 14 consecutive days; assay type: organism-based; conditions: in vivo, po
Mus musculus [11] = assay: Toxicity in C57BL/6 mouse assessed as effect on body weight at 677 to 2000 mg/kg, ig measured continuously during first 4 hrs, intermittently for following 24 hrs and occasionally thereafter for 14 consecutive days; assay type: organism-based; conditions: in vivo, po
Mus musculus [12] = assay: Toxicity in C57BL/6 mouse assessed as macroscopic abnormalities of stomach at 677 to 2000 mg/kg, ig after 14 consecutive days; assay type: organism-based; conditions: in vivo, po
Mus musculus [13] = assay: Toxicity in C57BL/6 mouse assessed as macroscopic abnormalities of intestine at 677 to 2000 mg/kg, ig after 14 consecutive days; assay type: organism-based; conditions: in vivo, po
Mus musculus [14] = assay: Toxicity in C57BL/6 mouse assessed as macroscopic abnormalities of spleen at 677 to 2000 mg/kg, ig after 14 consecutive days; assay type: organism-based; conditions: in vivo, po
Mus musculus [15] = assay: Toxicity in C57BL/6 mouse assessed as histological abnormalities of heart at 2000 mg/kg, ig after 14 consecutive days by hematoxylin/eosin dye-based microscopic analysis; assay type: organism-based; conditions: in vivo, po
Outline: (§3)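 Adult C57BL/6 mice, 12 weeks old, single intragastric doses of 0, 677, 1333 or 2000 mg/kg (n = 6 per dose, 3 male/3 female); behaviour and mortality observed over 14 days; liver, heart, lung and brain examined by HE staining at 2000 mg/kg.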

Mus musculus [16] = assay: Toxicity in C57BL/6 mouse assessed as histological abnormalities of lung at 2000 mg/kg, ig after 14 consecutive days by hematoxylin/eosin dye-based microscopic analysis; assay type: organism-based; conditions: in vivo, po, 336 h; outline: as §3
Mus musculus [17] = assay: Toxicity in C57BL/6 mouse assessed as histological abnormalities of liver at 2000 mg/kg, ig after 14 consecutive days by hematoxylin/eosin dye-based microscopic analysis; assay type: organism-based; conditions: in vivo, po, 336 h; outline: as §3
Mus musculus [18] = assay: Toxicity in C57BL/6 mouse assessed as histological abnormalities of brain at 2000 mg/kg, ig after 14 consecutive days by hematoxylin/eosin dye-based microscopic analysis; assay type: organism-based; conditions: in vivo, po, 336 h; outline: as §3
Mus musculus [19] = assay: Toxicity in C57BL/6 mouse assessed as macroscopic abnormalities of kidney at 677 to 2000 mg/kg, ig after 14 consecutive days; assay type: organism-based; conditions: in vivo, po
Mus musculus [20] = assay: Induction of cell proliferation in C57BL/6 mouse hippocampal neurons in DG region assessed as BrdU-incorporation at 0.5 uL/hr, icv for 7 days by immunohistochemical analysis (reference value: 7.8%); assay type: functional
Mus musculus [21] = assay: Induction of cell proliferation in C57BL/6 mouse hippocampal neurons in CA1 region assessed as BrdU-incorporation at 0.5 uL/hr, icv for 7 days by immunohistochemical analysis (reference value: 3.2%); assay type: functional
Mus musculus [22] = assay: Induction of cell proliferation in C57BL/6 mouse hippocampal neurons in CA2 region assessed as BrdU-incorporation at 0.5 uL/hr, icv for 7 days by immunohistochemical analysis (reference value: 2.4%); assay type: functional
Mus musculus [23] = assay: Induction of cell proliferation in C57BL/6 mouse hippocampal neurons in CA3 region assessed as BrdU-incorporation at 0.5 uL/hr, icv for 7 days by immunohistochemical analysis (reference value: 1.4%); assay type: functional
Mus musculus [24] = assay: Induction of cell proliferation in C57BL/6 mouse hippocampal neurons in DG region assessed as BrdU-incorporation at 30 mg/kg, po administered via gavage for 7 days by immunohistochemical analysis (reference value: 2.2%); assay type: functional
Outline: (§4)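 C57BL/6 mice, 12 weeks old, n = 6, individually housed beforehand without wheels. Compound gavaged 30 mg/kg/day for 7 days with daily IP BrdU 50 mg/kg; BrdU+ cells counted by immunohistochemistry per hippocampal volume; two-way ANOVA.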

Mus musculus [25] = assay: Induction of cell proliferation in C57BL/6 mouse hippocampal neurons in CA1 region assessed as BrdU-incorporation at 30 mg/kg, po administered via gavage for 7 days by immunohistochemical analysis (reference value: 2.3%); assay type: functional; outline: as §4
Mus musculus [26] = assay: Induction of cell proliferation in C57BL/6 mouse hippocampal neurons in CA2 region assessed as BrdU-incorporation at 30 mg/kg, po administered via gavage for 7 days by immunohistochemical analysis (reference value: 2.4%); assay type: functional; outline: as §4
Mus musculus [27] = assay: Induction of cell proliferation in C57BL/6 mouse hippocampal neurons in CA3 region assessed as BrdU-incorporation at 30 mg/kg, po administered via gavage for 7 days by immunohistochemical analysis (reference value: 1.5%); assay type: functional; outline: as §4
Mus musculus [28] = assay: Toxicity in C57BL/6 mouse assessed as macroscopic abnormalities of heart at 677 to 2000 mg/kg, ig after 14 consecutive days; assay type: organism-based; conditions: in vivo, po
Mus musculus [29] = assay: Toxicity in C57BL/6 mouse assessed as macroscopic abnormalities of lung at 677 to 2000 mg/kg, ig after 14 consecutive days; assay type: organism-based; conditions: in vivo, po, 336 h
Mus musculus [30] = assay: Toxicity in C57BL/6 mouse assessed as macroscopic abnormalities of liver at 677 to 2000 mg/kg, ig after 14 consecutive days; assay type: organism-based; conditions: in vivo, po

Papp at 10 h, 100 ug/ml [3]: 12.1 ×10⁻⁶ cm/s
Compound: COc1cc2[nH]c(-c3ccc4cccc(O)c4n3)cc2cc1O

Papp at 10 h, 100 ug/ml [3]: 8 ×10⁻⁶ cm/s
Compound: Oc1cccc2ccc(-c3cc4ccccc4[nH]3)nc12

Papp at 10 h, 100 ug/ml [3]: 14.8 ×10⁻⁶ cm/s
Compound: Oc1ccc2[nH]c(-c3ccc4cccc(O)c4n3)cc2c1
Activity (PC-12 [4]): Toxic

Papp at 10 h, 100 ug/ml [3]: 8.4 ×10⁻⁶ cm/s
Compound: COc1cc2[nH]c(-c3ccc4c(Cl)cc(Cl)c(O)c4n3)cc2cc1O
Activity (PC-12 [1]): inactive

The next lines start with the compound.

Compound: Oc1cccc2ccc(-c3cc4ccc5c(c4[nH]3)OCO5)nc12 [listing 1 of 2 here]
Activity (PC-12 [1]): Active
Activity (PC-12 [2]): Active

Compound: Oc1c(Cl)cc(Cl)c2ccc(-c3cc4cc(Cl)ccc4[nH]3)nc12
Papp at 10 h, 100 ug/ml [3]: 5.6 ×10⁻⁶ cm/s
Activity (PC-12 [4]): Non-Toxic
EC50 (SH-SY5Y): 820 nM

Compound: Oc1ccc2[nH]c(-c3ccc4c(Cl)cc(Cl)c(O)c4n3)cc2c1
Papp at 10 h, 100 ug/ml [3]: 10.2 ×10⁻⁶ cm/s
Activity (PC-12 [4]): Non-Toxic
EC50 (SH-SY5Y): 100 nM

Compound: Oc1cccc2ccc(-c3cc4ccc5c(c4[nH]3)OCO5)nc12 [listing 2 of 2 here]
Papp at 10 h, 100 ug/ml [3]: 5.9 ×10⁻⁶ cm/s
Activity (PC-12 [4]): Non-Toxic
EC50 (SH-SY5Y): 260 nM

Compound: COc1cc2cc(-c3ccc4c(Cl)cc(Cl)c(O)c4n3)[nH]c2cc1OC
Papp at 10 h, 100 ug/ml [3]: 3.9 ×10⁻⁶ cm/s
Activity (PC-12 [4]): Toxic

Compound: COc1cc2c(cc1OC)C(=O)C(CC1CCN(Cc3ccccc3)CC1)C2 (stereo not drawn) [DONEPEZIL]
K [5]: 0.00889 min⁻¹
half-life at 3 h, 100 µM ([6]; microsomes): 1.3 h

Compound: Cl.Oc1c(Cl)cc(Cl)c2ccc(-c3cc4cc(Cl)ccc4[nH]3)nc12
K [5]: 0.00354 min⁻¹
half-life at 3 h, 100 µM ([6]; liver microsomes): 3.26 h
Activity (Mus musculus [7]): Non-Toxic
Activity (Mus musculus [8]): Non-Toxic
Activity (Mus musculus [9]): Non-Toxic
Activity (Mus musculus [10]): Non-Toxic
Activity (Mus musculus [11]): Non-Toxic
Activity (Mus musculus [12]): Non-Toxic
Activity (Mus musculus [13]): Non-Toxic
Activity (Mus musculus [14]): Non-Toxic
Activity (Mus musculus [15]): Non-Toxic
Activity (Mus musculus [16]): Non-Toxic
Activity (Mus musculus [17]): Non-Toxic
Activity (Mus musculus [18]): Non-Toxic
Activity (Mus musculus [19]): Non-Toxic
Activity (Mus musculus [20]): 28.5%
Activity (Mus musculus [21]): 15.3%
Activity (Mus musculus [22]): 18.1%
Activity (Mus musculus [23]): 20.3%
Activity (Mus musculus [24]): 4.4%
Activity (Mus musculus [25]): 4.8%
Activity (Mus musculus [26]): 5.1%
Activity (Mus musculus [27]): 4.7%
Activity (Mus musculus [28]): Non-Toxic
Activity (Mus musculus [29]): Non-Toxic
Activity (Mus musculus [30]): Non-Toxic

Compound: Cl.Oc1cccc2ccc(-c3cc4ccc5c(c4[nH]3)OCO5)nc12
K [5]: 0.01183 min⁻¹
half-life at 3 h, 100 µM ([6]; microsomes): 0.977 h
Activity (Mus musculus [7]): Non-Toxic
Activity (Mus musculus [8]): Non-Toxic
Activity (Mus musculus [9]): Non-Toxic
Activity (Mus musculus [10]): Non-Toxic
Activity (Mus musculus [11]): Non-Toxic
Activity (Mus musculus [12]): Non-Toxic
Activity (Mus musculus [13]): Non-Toxic
Activity (Mus musculus [14]): Non-Toxic
Activity (Mus musculus [15]): Non-Toxic
Activity (Mus musculus [16]): Non-Toxic
Activity (Mus musculus [17]): Non-Toxic
Activity (Mus musculus [18]): Non-Toxic
Activity (Mus musculus [19]): Non-Toxic
Activity (Mus musculus [20]): 43.6%
Activity (Mus musculus [21]): 61.9%
Activity (Mus musculus [22]): 56.1%
Activity (Mus musculus [23]): 49.3%
Activity (Mus musculus [24]): 7.6%
Activity (Mus musculus [25]): 8%
Activity (Mus musculus [26]): 7.5%
Activity (Mus musculus [27]): 3.9%
Activity (Mus musculus [28]): Non-Toxic
Activity (Mus musculus [29]): Non-Toxic
Activity (Mus musculus [30]): Non-Toxic

From ChEMBL document CHEMBL4118104, “Design, Synthesis, and Evaluation of Orally Bioavailable Quinoline-Indole Derivatives as Innovative Multitarget-Directed Ligands: Promotion of Cell Proliferation in the Adult Murine Hippocampus for the Treatment of Alzheimer's Disease” (J Med Chem, 2018)
